Measurements from ChEMBL document CHEMBL5058577, “EUbOPEN Chemogenomics Library 2 (Multiplex)” (2022).

Test system: U2OS
Assay: Multiplex assay against U2OS
Type: toxicity, cell-based
Conditions: human
Method in brief: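 Phenotypes for tubulin, mitochondrial mass and membrane permeability are expressed as per cents of healthy-nucleus cells. Cells were stained live at seeding with Hoechst33342, BioTracker Green Microtubule Cytoskeleton Dye, MitoTracker Red and Annexin V Alexa Fluor 680, then imaged after compound addition on a CQ1 microscope at 37°C and 5% CO2. Machine-learning gating in CellPathfinder separated Hoechst high-intensity objects from normal cells, divided normal cells by nuclear state (healthy, pyknosed, fragmented) and divided pyknosed cells into mitotic or apoptotic.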

[1] = 12 h, 1 µM, compound concentration 1 uM, replicate 1
[2] = 12 h, 1 µM, compound concentration 1 uM, replicate 2
[3] = 12 h, 10 µM, compound concentration 10 uM, replicate 1
[4] = 12 h, 10 µM, compound concentration 10 uM, replicate 2
[5] = 24 h, 1 µM, compound concentration 1 uM, replicate 1
[6] = 24 h, 1 µM, compound concentration 1 uM, replicate 2
[7] = 24 h, 10 µM, compound concentration 10 uM, replicate 1
[8] = 24 h, 10 µM, compound concentration 10 uM, replicate 2
[9] = 48 h, 1 µM, compound concentration 1 uM, replicate 1
[10] = 48 h, 1 µM, compound concentration 1 uM, replicate 2
[11] = 48 h, 10 µM, compound concentration 10 uM, replicate 1
[12] = 48 h, 10 µM, compound concentration 10 uM, replicate 2

With N#Cc1cc(F)cc(-c2nc(-c3ccc(F)cn3)no2)c1 the “Population Apoptotic (%)” value [1] was 55%, the “Population Fragmented Nuclei (%)” value [1] was 24% and the “Population Healthy Nuclei (%)” value [1] was 65%. For the same compound, the “Population Hoechst High Intensity Objects (%)” value [1] was 1%, the “Population Membrane Permeable-Phenotype (%)” value [1] was 5% and the “Population Mitochondria Different-Phenotype (%)” value [1] was 0%. For the same compound, the “Population Mitotic Cells (%)” value [1] was 44%, the “Population Normal (%)” value [1] was 98% and the “Population Pyknosed Nuclei (%)” value [1] was 10%. For the same compound, the “Population Tubulin-Different-Phenotype (%)” value [1] was 3%, the “Total Cell Count” value [1] was 178 and the “Population Apoptotic (%)” value [2] was 100%. The “Population Fragmented Nuclei (%)” value [2] was 17%, the “Population Healthy Nuclei (%)” value [2] was 79% and the “Population Hoechst High Intensity Objects (%)” value [2] was 0%. The “Population Membrane Permeable-Phenotype (%)” value [2] was 6%, the “Population Mitochondria Different-Phenotype (%)” value [2] was 5% and the “Population Mitotic Cells (%)” value [2] was 0%. For the same compound, the “Population Normal (%)” value [2] was 99%, the “Population Pyknosed Nuclei (%)” value [2] was 4% and the “Population Tubulin-Different-Phenotype (%)” value [2] was 2%. The “Total Cell Count” value [2] was 101, the “Population Apoptotic (%)” value [3] was 76% and the “Population Fragmented Nuclei (%)” value [3] was 33%. For the same compound, the “Population Healthy Nuclei (%)” value [3] was 59%, the “Population Hoechst High Intensity Objects (%)” value [3] was 1% and the “Population Membrane Permeable-Phenotype (%)” value [3] was 8%. The “Population Mitochondria Different-Phenotype (%)” value [3] was 2%, the “Population Mitotic Cells (%)” value [3] was 23% and the “Population Normal (%)” value [3] was 98%. For the same compound, the “Population Pyknosed Nuclei (%)” value [3] was 6%, the “Population Tubulin-Different-Phenotype (%)” value [3] was 2% and the “Total Cell Count” value [3] was 196. For the same compound, the “Population Apoptotic (%)” value [4] was 88%, the “Population Fragmented Nuclei (%)” value [4] was 12% and the “Population Healthy Nuclei (%)” value [4] was 81%. For the same compound, the “Population Membrane Permeable-Phenotype (%)” value [4] was 7%, the “Population Mitochondria Different-Phenotype (%)” value [4] was 4% and the “Population Mitotic Cells (%)” value [4] was 11%. The “Population Tubulin-Different-Phenotype (%)” value [4] was 1%, the “Total Cell Count” value [4] was 151 and the “Population Apoptotic (%)” value [5] was 90%. The “Population Fragmented Nuclei (%)” value [5] was 22%, the “Population Healthy Nuclei (%)” value [5] was 66% and the “Population Hoechst High Intensity Objects (%)” value [5] was 4%. The “Population Membrane Permeable-Phenotype (%)” value [5] was 8%, the “Population Mitochondria Different-Phenotype (%)” value [5] was 0% and the “Population Mitotic Cells (%)” value [5] was 9%. The “Population Normal (%)” value [5] was 95%, the “Population Pyknosed Nuclei (%)” value [5] was 11% and the “Population Tubulin-Different-Phenotype (%)” value [5] was 4%. The “Total Cell Count” value [5] was 197, the “Population Fragmented Nuclei (%)” value [6] was 8% and the “Population Healthy Nuclei (%)” value [6] was 84%. For the same compound, the “Population Hoechst High Intensity Objects (%)” value [6] was 0%, the “Population Membrane Permeable-Phenotype (%)” value [6] was 2% and the “Population Mitochondria Different-Phenotype (%)” value [6] was 3%. The “Population Mitotic Cells (%)” value [6] was 10%, the “Population Normal (%)” value [6] was 99% and the “Population Pyknosed Nuclei (%)” value [6] was 8%. The “Population Tubulin-Different-Phenotype (%)” value [6] was 2%, the “Total Cell Count” value [6] was 126 and the “Population Apoptotic (%)” value [7] was 93%. The “Population Fragmented Nuclei (%)” value [7] was 32%, the “Population Healthy Nuclei (%)” value [7] was 60% and the “Population Hoechst High Intensity Objects (%)” value [7] was 1%. The “Population Membrane Permeable-Phenotype (%)” value [7] was 7%, the “Population Mitochondria Different-Phenotype (%)” value [7] was 0% and the “Population Mitotic Cells (%)” value [7] was 6%. For the same compound, the “Population Normal (%)” value [7] was 98%, the “Population Pyknosed Nuclei (%)” value [7] was 7% and the “Population Tubulin-Different-Phenotype (%)” value [7] was 2%. The “Total Cell Count” value [7] was 230, the “Population Apoptotic (%)” value [8] was 88% and the “Population Fragmented Nuclei (%)” value [8] was 9%. For the same compound, the “Population Healthy Nuclei (%)” value [8] was 85%, the “Population Hoechst High Intensity Objects (%)” value [8] was 0% and the “Population Membrane Permeable-Phenotype (%)” value [8] was 5%. The “Population Mitochondria Different-Phenotype (%)” value [8] was 1%, the “Population Mitotic Cells (%)” value [8] was 11% and the “Population Normal (%)” value [8] was 99%. For the same compound, the “Population Pyknosed Nuclei (%)” value [8] was 4%, the “Population Tubulin-Different-Phenotype (%)” value [8] was 1% and the “Total Cell Count” value [8] was 216. For the same compound, the “Population Apoptotic (%)” value [9] was 96%, the “Population Fragmented Nuclei (%)” value [9] was 18% and the “Population Healthy Nuclei (%)” value [9] was 71%. For the same compound, the “Population Hoechst High Intensity Objects (%)” value [9] was 1%, the “Population Membrane Permeable-Phenotype (%)” value [9] was 4% and the “Population Mitochondria Different-Phenotype (%)” value [9] was 0%. For the same compound, the “Population Mitotic Cells (%)” value [9] was 3%, the “Population Normal (%)” value [9] was 98% and the “Population Pyknosed Nuclei (%)” value [9] was 9%. The “Population Tubulin-Different-Phenotype (%)” value [9] was 2%, the “Total Cell Count” value [9] was 290 and the “Population Apoptotic (%)” value [10] was 100%. For the same compound, the “Population Fragmented Nuclei (%)” value [10] was 15%, the “Population Healthy Nuclei (%)” value [10] was 79% and the “Population Mitochondria Different-Phenotype (%)” value [10] was 3%. For the same compound, the “Population Mitotic Cells (%)” value [10] was 0%, the “Population Pyknosed Nuclei (%)” value [10] was 5% and the “Population Tubulin-Different-Phenotype (%)” value [10] was 1%. The “Total Cell Count” value [10] was 199, the “Population Apoptotic (%)” value [11] was 85% and the “Population Fragmented Nuclei (%)” value [11] was 30%. For the same compound, the “Population Healthy Nuclei (%)” value [11] was 62%, the “Population Hoechst High Intensity Objects (%)” value [11] was 1% and the “Population Membrane Permeable-Phenotype (%)” value [11] was 6%. The “Population Mitochondria Different-Phenotype (%)” value [11] was 2%, the “Population Mitotic Cells (%)” value [11] was 14% and the “Population Normal (%)” value [11] was 98%. For the same compound, the “Population Pyknosed Nuclei (%)” value [11] was 7%, the “Population Tubulin-Different-Phenotype (%)” value [11] was 3% and the “Total Cell Count” value [11] was 282. For the same compound, the “Population Apoptotic (%)” value [12] was 94%, the “Population Fragmented Nuclei (%)” value [12] was 10% and the “Population Healthy Nuclei (%)” value [12] was 84%. The “Population Membrane Permeable-Phenotype (%)” value [12] was 4%, the “Population Mitotic Cells (%)” value [12] was 5% and the “Population Pyknosed Nuclei (%)” value [12] was 5%. For the same compound, the “Population Tubulin-Different-Phenotype (%)” value [12] was 2% and the “Total Cell Count” value [12] was 344.
